For 10 compounds, Activity results are on record in ChEMBL document CHEMBL1155216, “A direct synthesis of 5,6-dihydroindolo[2,1-a]isoquinolines that exhibit immunosuppressive activity” (Bioorg Med Chem Lett, 2009).

Activity calls are given as the source filed them. No cut-off for these calls is given here.

In series [1] the test system is Splenocyte. Put plainly: Immunosuppressive activity in influenza virus A/PR/8/34-H1N1 infected mouse splenocytes assessed as reduction of IL-10 level at 0.5 mg/ml after 96 hrs by ELISA. Type of series: functional, cell-based. In short, it runs like this:
(§1)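 Spleen cells from mice taken 7 days after influenza infection; RBCs lysed with ammonium chloride, washed in HBSS, 5 × 10⁶ cells/ml in AIM-V. Restimulated with virus, compounds at 0.5 mg/ml final, triplicate, 37 °C, 5% CO₂. Supernatants collected at 48 h for IL-2 and IFN-γ and at 96 h for IL-10. Sandwich ELISA, TMB readout, four-parameter standard-curve fit.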
(In an ELISA, binding on a coated surface is turned into a signal by an enzyme label.)

In series [2] the test system is Splenocyte. In words: Immunosuppressive activity in influenza virus A/PR/8/34-H1N1 infected mouse splenocytes assessed as reduction of IFN-gamma level at 0.5 mg/ml after 48 hrs by ELISA. Type of series: functional, cell-based. In short, it runs like this: as §1
Series [3] deals with Splenocyte. Put plainly: Immunosuppressive activity in influenza virus A/PR/8/34-H1N1 infected mouse splenocytes assessed as reduction of IL-2 level at 0.5 mg/ml after 48 hrs by ELISA. Type of series: functional, cell-based. A digest of the protocol: as §1
The nature of series [4]: Cytotoxicity against mouse splenocytes assessed as cell viability after 24 hrs by MTS assay. Type of series: cell-based. Conditions: splenocyte. A digest of the protocol: (§2)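 Spleen cells from non-infected mice, no stimulus added, cultured at 5 × 10⁶ cells/ml in AIM-V medium (1.25 × 10⁵ cells/well) with each compound for the stated time at 37 °C, 5% CO₂, humidified. MTS plus phenazine ethosulfate then added and incubated 3 h more. Absorbance read at 490 nm. Viability compared against vehicle control.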

Series [5] can be described thus: Cytotoxicity against mouse splenocytes assessed as cell viability after 48 hrs by MTS assay. Type of series: cell-based. Conditions: splenocyte. In short, it runs like this:
as §2

Series [6] in a line: Cytotoxicity against mouse splenocytes assessed as cell viability after 72 hrs by MTS assay. The settings on record: splenocyte. Type of series: cell-based. A digest of the protocol: as §2
In general terms: Formazan colour is commonly taken as a measure of viable cells.

Regarding `COc1cc2cc3n(c2cc1OC)CCc1ccccc1-3`, the result with Splenocyte [1], in the series on Splenocyte [2] and in the series on Splenocyte [3] was Active. Moreover, the Activity result in series [4], in series [5] and in series [6] was “Toxic” in each case.

Take `FC(F)(F)c1ccc2c(c1)cc1n2CCc2ccccc2-1`: the outcome in the series on Splenocyte [1], in the series on Splenocyte [2] and with Splenocyte [3] was Active. The Activity result in series [4], in series [5] and in series [6] was “Non-toxic” throughout.

Turning to `COc1cc2c(cc1OC)-c1cc3ccccc3n1CC2`, the result in the series with Splenocyte [1], in the series with Splenocyte [2] and with Splenocyte [3] was Active. Also, the Activity result in series [4], in series [5] and in series [6] was “Toxic” throughout.

As for `COc1cc2c(cc1OC)-c1cc3cccc(OC)c3n1CC2`, the outcome with Splenocyte [1], in the series with Splenocyte [2] and with Splenocyte [3] was Active.

With `COc1cc2c(cc1OC)-c1cc3cc(C(F)(F)F)ccc3n1CC2`, the result in the series on Splenocyte [1], in the series on Splenocyte [2] and in the series with Splenocyte [3] was Active. Moreover, the Activity result in series [4], in series [5] and in series [6] was “Toxic” in each case.

For the compound `FC(F)(F)c1ccc2cc3n(c2c1)CCc1ccccc1-3`, the outcome in the series with Splenocyte [1], with Splenocyte [2] and in the series with Splenocyte [3] was Active. Also, the Activity entry is recorded as “Toxic” in series [4], “Non-toxic” in series [5] and “Non-toxic” in series [6].

For `COc1cccc2cc3n(c12)CCc1ccccc1-3`, the outcome in the series with Splenocyte [1], in the series on Splenocyte [2] and with Splenocyte [3] was Active. Moreover, the Activity entry in series [4], in series [5] and in series [6] was “Toxic” throughout.

Turning to `COc1cc2c(cc1OC)-c1cc3ccc(C(F)(F)F)cc3n1CC2`, the outcome in the series with Splenocyte [1], in the series on Splenocyte [2] and in the series with Splenocyte [3] was Active. The values for the Activity entry in series [4], in series [5] and in series [6] were “Toxic”, “Non-toxic” and “Non-toxic”, respectively.

As to `c1ccc2c(c1)CCn1c-2cc2ccccc21`, the result in the series on Splenocyte [1], with Splenocyte [2] and in the series with Splenocyte [3] was Active.

As to `COc1cc2c(cc1OC)-c1cc3cc(OC)c(OC)cc3n1CC2`, the result in the series on Splenocyte [1], with Splenocyte [2] and in the series on Splenocyte [3] was Active. Further, the Activity result in series [4], in series [5] and in series [6] was “Toxic” each time.
